Results on one compound are retold here after ChEMBL document CHEMBL3045839, “Curcumin, a known phenolic from Curcuma longa, attenuates the virulence of Pseudomonas aeruginosa PAO1 in whole plant and animal pathogenicity models” (2008).

For orientation: MIC means the least concentration at which growth counts as inhibited.

Test [1] deals with Pseudomonas aeruginosa. As to the kind of experiment: Down regulation of virulence factor production in Pseudomonas aeruginosa PAO1 assessed as reduction in protease production at 1 to 5 ug/mL relative to untreated control. The test is classed as functional. In short, it runs like this:
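Culture grown with or without curcumin for 24 h at 37 °C in PTSB (5% peptone, 0.25% tryptic soy broth). Filtered supernatant was incubated with 0.8% azocasein in 50 mM K2HPO4, pH 7, for 3 h at 25 °C. The reaction was stopped with 1.5 M HCl, kept on ice 30 min and centrifuged. NaOH was added, OD440 read and normalised to cell density.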

In test [2] the test system is Pseudomonas aeruginosa. Briefly: Growth inhibition of Pseudomonas aeruginosa PAO1 planktonic forms at >5 ug/mL. The test is classed as functional, organism-based. The procedure, abridged:
(§1)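 PAO1 grown in LB with curcumin 0.5–30.0 µg/mL from an initial OD600 of 0.02; compound predissolved in ethanol, final solvent ≤0.02% v/v. OD600 read every 5 h up to 25 h; colony counts taken. n = 6, standard error.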

Test [3] deals with Pseudomonas aeruginosa. Briefly: Down regulation of QS system in Pseudomonas aeruginosa PAO1 assessed as reduction in C4-HSL production at 1 ug/mL by HPLC. It counts as functional. Also noted: scale not given: the % may be the effect or the level left.
Test [4] concerns Pseudomonas aeruginosa. Briefly: Inhibition of biofilm formation of Pseudomonas aeruginosa PAO1 at 2 to 3 ug/mL by confocal scanning laser microscopy. It counts as functional, organism-based. In short, it runs like this: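 PAO1 grown on two-well Permanox slides with curcumin 2–3 µg/mL. Stained with a LIVE/DEAD BacLight kit (SYTO 9/propidium iodide) 48 h postinoculation and imaged by confocal laser scanning microscopy with a 10× objective. Repeated twice, three replicates each.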

The subject of test [5] is Pseudomonas aeruginosa. Briefly: Down regulation of virulence factor production in Pseudomonas aeruginosa PAO1 assessed as reduction in elastase production at 1 to 5 ug/mL relative to untreated control. The test is classed as functional. The procedure, abridged:
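Culture grown with or without curcumin for 24 h at 37 °C in PTSB (5% peptone, 0.25% tryptic soy broth). Filtered supernatant was added to elastin-congo red in 10 mM Na2HPO4, pH 7, and shaken for 4 h at 37 °C. After centrifugation, OD495 was read and normalised to cell density.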

In test [6] the test system is Pseudomonas aeruginosa. Briefly: Growth inhibition of Pseudomonas aeruginosa PAO1 planktonic forms. The test is classed as functional. In short, it runs like this:
as §1

The test system of test [7] is Pseudomonas aeruginosa. Briefly: Down regulation of QS system in Pseudomonas aeruginosa PAO1 assessed as reduction in total homoserine lactone production at 5 ug/mL by HPLC relative to untreated control. It counts as functional.
The test system of test [8] is Pseudomonas aeruginosa. As to the kind of experiment: Antimicrobial activity against Pseudomonas aeruginosa PAO1 infected in Arabidopsis thaliana Col-0 assessed as protection against infection of roots at 3 ug/mL measured 7 days post dose. It counts as functional, organism-based. The procedure, abridged:
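In vitro root pathogenicity: ten-day-old Col-0 plants (n = 20 per treatment) in 2 mL liquid MS medium were inoculated with PAO1 at OD600 0.02–0.04 (~2.8 × 10^8 cells/mL), with curcumin 3.0 µg/mL added together with the bacteria. A non-inoculated control was kept. Plant mortality was recorded 7 days after inoculation; triplicate experiments.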

Test [9] concerns Pseudomonas aeruginosa. Briefly: Down regulation of rhlA expression in Pseudomonas aeruginosa PAO1 at 3 ug/mL by microarray gene expression analysis. The test is classed as functional, organism-based. In short, it runs like this:
(§2)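 PAO1 grown in triplicate in LB with curcumin 3 µg/mL, starting at OD600 ~0.02, at 37 °C and 200 rpm for 10 h (~2 OD600). RNA was isolated from 5 mL of culture, and 10 µg was amplified for microarray expression analysis.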

For test [10], the system named is Pseudomonas aeruginosa. Briefly: Inhibition of biofilm formation of Pseudomonas aeruginosa PAO1 at 1.5 to 3 ug/mL by crystal violet staining method. The test is classed as functional, organism-based. In short, it runs like this:
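Static biofilm in polypropylene tubes with LB containing curcumin 1.5–3.0 µg/mL from the start of incubation; ethanol equalized across tubes. Crystal violet staining, ethanol solubilization, OD read. Three replicates.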

Test [11] concerns Pseudomonas aeruginosa. Briefly: Down regulation of lasI expression in Pseudomonas aeruginosa PAO1 at 3 ug/mL by microarray gene expression analysis. It counts as functional, organism-based. In short, it runs like this: as §2
Test [12] concerns Pseudomonas aeruginosa. Briefly: Antimicrobial activity against Pseudomonas aeruginosa PAO1 infected in Arabidopsis thaliana Col-0 assessed as inhibition of biofilm formation in roots at 3 ug/mL measured 7 days post dose. The test is classed as functional, organism-based. The procedure, abridged:
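Ten-day-old Col-0 plants in 2 mL liquid MS medium were inoculated with PAO1 (OD600 0.02–0.04) with curcumin 3.0 µg/mL added alongside the bacteria. Root-surface biofilm was imaged by confocal microscopy after BacLight live/dead staining.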

Test [13] concerns Pseudomonas aeruginosa. Briefly: Down regulation of virulence factor production in Pseudomonas aeruginosa PAO1 assessed as reduction in pyocyanin production at 1.5 to 3 ug/mL. It counts as functional. Also noted: scale not given: the % may be the effect or the level left. The procedure, abridged: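 PAO1 grown in LB with or without curcumin (1.5–3 µg mL-1) and harvested. Pyocyanin was extracted and estimated by the Mahajan-Miklos method, then normalised against live cell numbers.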

For test [14], the system named is Pseudomonas aeruginosa. Briefly: Effect on QS system related genes in Pseudomonas aeruginosa PAO1 at 3 ug/mL by microarray gene expression analysis. The test is classed as functional, organism-based. The procedure, abridged:
as §2

The test system of test [15] is Pseudomonas aeruginosa. As to the kind of experiment: Down regulation of phzD expression in Pseudomonas aeruginosa PAO1 at 3 ug/mL by microarray gene expression analysis. It counts as functional, organism-based. In short, it runs like this: as §2
For test [16], the system named is Pseudomonas aeruginosa. Briefly: Down regulation of QS system in Pseudomonas aeruginosa PAO1 assessed as reduction in 3-oxo-C12-HSL production at 1 ug/mL by HPLC. It counts as functional. Also noted: scale not given: the % may be the effect or the level left.
For test [17], the system named is Pseudomonas aeruginosa. As to the kind of experiment: Antimicrobial activity against Pseudomonas aeruginosa PAO1 infected in Arabidopsis thaliana Col-0 assessed as change in bacterial count in presence of AHL/3-oxo-HSL. The test is classed as functional, organism-based. In short, it runs like this:
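Col-0 seedlings in liquid MS medium inoculated with PAO1 (OD600 0.02–0.04, ~2.8 × 10^8 cells/mL) plus curcumin 3.0 µg/mL, with or without exogenous AHL/3-oxo-HSL. Roots harvested after 7 days; bacteria enumerated as CFU per gram fresh weight. Triplicate experiments.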

≈ marks a conversion by molar mass, not a printed value. Calls of active or inactive are those of the source. No cut-off for these calls is given here.

Turning to `COc1cc(/C=C/C(=O)CC(=O)/C=C/c2ccc(O)c(OC)c2)ccc1O` [CURCUMIN], the “fold change (FC)” value came to 2 with Pseudomonas aeruginosa [1], 2 in the test with Pseudomonas aeruginosa [5] and 3 in the test on Pseudomonas aeruginosa [7]. Also, the “growth inhibition (GI)” value in the test with Pseudomonas aeruginosa [2] is “inactive”. Further, the Activity with Pseudomonas aeruginosa [3] is on record as more than 2%; with Pseudomonas aeruginosa [13], 60%; in the test on Pseudomonas aeruginosa [16] it was 25%. In addition, the inhibition result in the test with Pseudomonas aeruginosa [4], in the test with Pseudomonas aeruginosa [8], in the test with Pseudomonas aeruginosa [10] and with Pseudomonas aeruginosa [12] was “Active” in each case. 30 µg/mL (≈ 81.4 µM) was the least that counted as inhibitory with Pseudomonas aeruginosa [6] (MIC). Moreover, the result with Pseudomonas aeruginosa [9], in the test with Pseudomonas aeruginosa [11], with Pseudomonas aeruginosa [14] and with Pseudomonas aeruginosa [15] was Active. Besides, the result in the test on Pseudomonas aeruginosa [17] was inactive.
